Results: article PMC3401603 (Nature Chemical Biology, 2012)

Columns and labels:
Y323K menin mutant = Y323K menin mutant (Homo sapiens, UniProt O00255, Y323K); assay: Thermal shift assay, Y323K menin mutant; type: binding
MLL-ENL transformed BMC = assay: Differentiation by morphology, MLL-ENL transformed BMC; type: cell-based, mouse
MLL-AF9 transformed BMC [1] = assay: Methylcellulose colony formation assay, MLL-AF9 transformed BMC; type: cell-based, mouse; details: 7 days
Procedure, shortened: (§1)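 Transduced BMC were plated at 5×10³ cells/ml in methylcellulose medium containing 20% IMDM, 1% penicillin/streptomycin, IL-3 and either the test compound or 0.25% DMSO. Colonies were stained with iodonitrotetrazolium chloride (1 mg/ml final, 37 °C, 30 min) and counted. For a second round, unstained colonies were counted, washed out in PBS, and 5×10³ cells were replated in the same medium with compound, then stained and counted.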

[2] = tested on: CD11b expression in MLL-AF9 transformed BMC; assay: CD11b expression by flow cytometry, MLL-AF9 transformed BMC; type: cell-based, mouse; details: 7 days of treatment
Procedure, shortened: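 BMC were cultured in IMDM with 15% FBS, penicillin/streptomycin and IL-3, and plated at 5×10⁵ cells/ml with the test compound or 0.25% DMSO. Every 48h the medium was changed, viable density restored and compound resupplied. 1.5×10⁵ cells were washed in PBS/1% FBS/0.1% NaN₃, stained with Pacific Blue anti-mouse CD11b (4 °C, 30 min), then Annexin V-FITC/PI, and run on flow cytometry. Triplicates, mean ± s.d.; one-way ANOVA against DMSO; three experiments.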

ML-2 (MLL-AF6) = assay: MTT cell viability assay, ML-2; type: cell-based, human; details: ML-2, MTT
Procedure, shortened: (§2)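 Growth inhibition was read by MTT viability assay, with 72h treatment stated for KOPN-8 and MV4;11. Media: KOPN-8 and ML-2, RPMI-1640 with 10% FBS. MV4;11, RPMI-1640 with 10% FBS, 1% penicillin/streptomycin and NEAA. MonoMac-6, RPMI-1640 with 15% FBS, human insulin, penicillin/streptomycin and NEAA. For KOPN-8 and MV4;11: four samples, mean ± s.d., three experiments.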

menin-MLL-AF9 complex = menin-MLL-AF9 complex (Homo sapiens, UniProt O00255); assay: Co-immunoprecipitation in HEK293 cells transfected with Flag-MLL-AF9; type: cell-based
Procedure, shortened: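 Menin co-precipitating with Flag-MLL-AF9 was detected by Western blot. Untransfected cells controlled for endogenous menin and for absence of MLL-AF9. Menin and MLL-AF9 expression levels were also checked by Western blot.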

E2A-HLF transformed BMC [3] = assay: Methylcellulose colony formation assay, E2A-HLF transformed BMC; type: cell-based, mouse
Procedure, shortened: as §1

Hoxa9 [4] = assay: Quantitative RT-PCR of Hoxa9 in MLL-AF9 transduced BMC; type: cell-based, mouse; details: 6 days
MEIS1 [5] = assay: qRT-PCR of MEIS1 in THP-1 cells; type: cell-based, human; details: THP-1, 6 days
Procedure, shortened: (§3)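 THP-1 cells in RPMI-1640 with 10% FBS, 1% penicillin/streptomycin and NEAA were treated with the test compound for 6 days. Total RNA (100–1000 ng) was reverse transcribed, and TaqMan qPCR measured human HOXA9 or MEIS1, normalised to 18S rRNA by the comparative Ct method. Duplicates, mean ± s.d.; three experiments.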

MLL-AF9 transduced BMC = assay: MTT cell viability assay, MLL-AF9 transduced BMC; type: cell-based, mouse
Procedure, shortened: (§4)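 Retrovirally transduced mouse bone marrow cells were grown in IMDM with 15% FBS, 1% penicillin/streptomycin and IL-3. Growth inhibition by the test compound was measured by MTT viability assay. Quadruplicates, mean ± s.d.; three experiments.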

wild-type menin = wild-type menin (Homo sapiens, UniProt O00255); assay: Thermal shift assay, wild-type menin; type: binding
[6] = tested on: MV4;11 (harboring MLL-AF4); assay: MTT cell viability assay, MV4; type: cell-based, human; details: MV4;11, MTT, 72h
Procedure, shortened: as §2

E2A-HLF transformed BMC [7] = assay: Differentiation by morphology, E2A-HLF transformed BMC; type: cell-based, mouse
MonoMac6 (MLL-AF9) = assay: MTT cell viability assay, MonoMac6; type: cell-based, human
Procedure, shortened: as §2

M278K menin mutant = M278K menin mutant (Homo sapiens, UniProt O00255, M278K); assay: Thermal shift assay, M278K menin mutant; type: binding
E2A-HLF transduced BMC = assay: MTT cell viability assay, E2A-HLF transduced BMC; type: cell-based, mouse
Procedure, shortened: as §4

MLL-ENL transduced BMC = assay: MTT cell viability assay, MLL-ENL transduced BMC; type: cell-based, mouse
Procedure, shortened: as §4

MV4;11 leukemia cells = assay: Cell cycle analysis by FACS after PI staining, MV4; type: cell-based, human; details: MV4;11, PI staining
MonoMac6 = assay: Annexin V/PI apoptosis assay, MonoMac6; type: cell-based, human; details: MonoMac6, 48h
Procedure, shortened: (§5)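 Cells were seeded at 5×10⁵ cells/ml and exposed to the test compound or vehicle (0.25% DMSO final) for 48h at 37 °C in 5% CO₂. 1.5×10⁵ cells were then stained with Annexin V-FITC and propidium iodide in Annexin V binding buffer for 10 min at room temperature in the dark, and analysed by flow cytometry. Three experiments in triplicate; mean and SD.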

HOXA9 [8] = assay: qRT-PCR of HOXA9 in THP-1 cells; type: cell-based, human; details: THP-1, 6 days
Procedure, shortened: as §3

MV4;11 = assay: Annexin V/PI apoptosis assay, MV4; type: cell-based, human; details: MV4;11, 48h
Procedure, shortened: as §5

[9] = tested on: CD11b expression in THP-1 cells; assay: CD11b expression by flow cytometry, THP-1; type: cell-based, human; details: THP-1, 6 days of treatment
KOPN-8 (MLL-ENL) = assay: MTT cell viability assay, KOPN-8; type: cell-based, human; details: KOPN-8, MTT, 72h
Procedure, shortened: as §2

MLL-AF9 transformed BMC [10] = assay: Differentiation by morphology; type: cell-based, mouse; details: 7 to 10 days, 25 μM
[11] = tested on: Kasumi-1, ME-1, HAL-01 and REH; assay: Growth of human acute leukemia cell lines lacking MLL fusions; type: cell-based; details: low HOXA9: Kasumi-1, ME-1, HAL-01, REH
Meis1 [12] = assay: Quantitative RT-PCR of Meis1 in MLL-AF9 transduced BMC; type: cell-based, mouse; details: 6 days
[13] = tested on: menin and MLL-AF9 at the Hoxa9 locus; assay: ChIP at the Hoxa9 locus in MLL-AF9 transduced BMC; type: cell-based, mouse; details: 12.5 μM
Procedure, shortened: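 ChIP used BMC exposed to the test compound at 12.5 μM or to DMSO. Antibodies were against menin and AF9, with IgG as control. Enrichment was read at two sites in the Hoxa9 promoter region. Duplicate samples, mean ± s.d.; two experiments.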

Chain of wild-type menin (O00255 whole entry): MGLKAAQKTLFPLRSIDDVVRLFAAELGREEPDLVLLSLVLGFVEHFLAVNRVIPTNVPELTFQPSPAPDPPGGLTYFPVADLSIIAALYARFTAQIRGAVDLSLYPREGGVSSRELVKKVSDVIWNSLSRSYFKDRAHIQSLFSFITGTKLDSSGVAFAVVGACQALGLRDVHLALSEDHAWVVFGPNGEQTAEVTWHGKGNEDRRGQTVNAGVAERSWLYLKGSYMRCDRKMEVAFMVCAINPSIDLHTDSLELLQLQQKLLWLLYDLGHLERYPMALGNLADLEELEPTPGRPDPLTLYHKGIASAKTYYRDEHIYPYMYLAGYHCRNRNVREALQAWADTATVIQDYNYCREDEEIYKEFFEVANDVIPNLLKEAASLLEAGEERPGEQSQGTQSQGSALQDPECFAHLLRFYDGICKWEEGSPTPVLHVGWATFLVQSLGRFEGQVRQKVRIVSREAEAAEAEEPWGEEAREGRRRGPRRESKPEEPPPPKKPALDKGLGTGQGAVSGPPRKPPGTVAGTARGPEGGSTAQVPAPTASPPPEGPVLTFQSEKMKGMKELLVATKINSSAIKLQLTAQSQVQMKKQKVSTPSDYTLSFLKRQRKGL
Chain of menin-MLL-AF9 complex (O00255 whole entry, one chain of several): as the sequence (O00255 whole entry) above
Chain of Y323K menin mutant (O00255 whole entry Y323K): as the sequence (O00255 whole entry) above, with Y323K counted along it
Chain of M278K menin mutant (O00255 whole entry M278K): as the sequence (O00255 whole entry) above, with M278K counted along it

CCCc1cc2c(N3CCN(C4=NCC(C)(C)S4)CC3)ncnc2s1 [MI-2]
binding to Y323K menin mutant (Y323K menin mutant): no binding
differentiation (cell morphology) (MLL-ENL transformed BMC): observed differentiation
effect on colony formation (MLL-AF9 transformed BMC [1]): substantially reduced colony formation
expression of CD11b [2]: substantially increased
GI50 (ML-2 (MLL-AF6)): 8.7 µM
disruption of the menin-MLL-AF9 complex (co-IP) (menin-MLL-AF9 complex): very efficiently disrupted
effect on the number, size and morphology of colonies (E2A-HLF transformed BMC [3]): only a limited effect
decrease of Hoxa9 expression level (Hoxa9 [4]; 12.5 μM): > 80%
decrease of Hoxa9 expression level (Hoxa9 [4]; 25 μM): > 80%
expression of MEIS1 (MEIS1 [5]): substantially reduced expression
GI50 (MLL-AF9 transduced BMC): ~5 µM
binding to wild-type menin (wild-type menin): clearly observed binding
GI50 [6]: 9.5 µM
differentiation (cell morphology) (E2A-HLF transformed BMC [7]): did not differentiate
GI50 (MonoMac6 (MLL-AF9)): 18 µM
binding to M278K menin mutant (M278K menin mutant): no binding
GI50 (E2A-HLF transduced BMC): > 50 µM
GI50 (MLL-ENL transduced BMC): ~5 µM
effect on cell cycle progression (MV4;11 leukemia cells): consistent increase in the number of cells in G0/G1 phase
Annexin V (+) and Annexin V/PI (+)/(+) cells (apoptosis) (MonoMac6): substantial, and dose-dependent increase
expression of HOXA9 (HOXA9 [8]): substantially reduced expression
Annexin V (+) and Annexin V/PI (+)/(+) cells (apoptosis) (MV4;11): substantial, and dose-dependent increase
CD11b positive cells [9]: substantial increase in CD11b positive cells
GI50 (KOPN-8 (MLL-ENL)): 7.2 µM
differentiation (cell morphology) (MLL-AF9 transformed BMC [10]): substantial changes in morphology, indicative of monocytic differentiation
effect on proliferation [11]: very limited effect
decrease of Meis1 expression level (Meis1 [12]; 12.5 μM): > 80%
decrease of Meis1 expression level (Meis1 [12]; 25 μM): > 80%
binding of menin and MLL-AF9 to the Hoxa9 locus (ChIP) [13]: decreased binding of menin and MLL-AF9
